Usually IC50 stands for the concentration needed to halve the response being measured.

The values below come from ChEMBL document CHEMBL1817563, “Novel aminopeptidase N (APN/CD13) inhibitors derived from chloramphenicol amine” (Bioorg Med Chem, 2011).

Assay [1] addresses T1, Aminopeptidase N (Sus scrofa, UniProt P15145).
T1 sequence (P15145 whole entry): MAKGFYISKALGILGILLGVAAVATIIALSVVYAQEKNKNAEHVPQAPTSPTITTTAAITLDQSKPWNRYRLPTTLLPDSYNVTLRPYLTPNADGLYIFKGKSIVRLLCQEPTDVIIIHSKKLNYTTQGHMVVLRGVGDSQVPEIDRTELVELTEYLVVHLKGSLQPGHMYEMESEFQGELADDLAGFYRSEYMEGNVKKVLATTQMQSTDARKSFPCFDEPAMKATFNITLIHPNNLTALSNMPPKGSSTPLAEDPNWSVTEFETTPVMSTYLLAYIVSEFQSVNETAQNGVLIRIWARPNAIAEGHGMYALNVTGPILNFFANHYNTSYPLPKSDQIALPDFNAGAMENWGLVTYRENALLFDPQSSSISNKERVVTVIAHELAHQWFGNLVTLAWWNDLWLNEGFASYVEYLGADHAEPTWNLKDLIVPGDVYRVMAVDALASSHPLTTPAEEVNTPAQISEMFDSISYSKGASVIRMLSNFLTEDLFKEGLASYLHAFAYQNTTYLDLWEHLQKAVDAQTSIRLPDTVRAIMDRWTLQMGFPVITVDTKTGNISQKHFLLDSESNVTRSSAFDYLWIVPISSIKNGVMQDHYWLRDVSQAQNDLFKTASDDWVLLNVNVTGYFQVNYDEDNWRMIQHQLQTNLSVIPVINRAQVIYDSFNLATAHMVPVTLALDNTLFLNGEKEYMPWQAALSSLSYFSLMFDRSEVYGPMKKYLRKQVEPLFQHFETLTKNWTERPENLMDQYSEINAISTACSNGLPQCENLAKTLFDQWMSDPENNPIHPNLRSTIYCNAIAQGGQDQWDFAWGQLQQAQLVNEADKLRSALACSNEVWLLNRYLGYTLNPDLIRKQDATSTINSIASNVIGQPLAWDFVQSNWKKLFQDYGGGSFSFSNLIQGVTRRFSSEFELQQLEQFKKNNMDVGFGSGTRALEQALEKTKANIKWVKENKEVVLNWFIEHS
The assay can be described thus: Inhibition of pig kidney microsomal APN assessed as hydrolysis of L-Leu-p-nitroanilide after 1 hr by spectrophotometry. In outline: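 Porcine kidney microsomal aminopeptidase in 50 mM PBS, pH 7.2, with L-Leu-p-nitroanilide as substrate. Incubated with a range of inhibitor concentrations at 37 °C. Triplicate experiments, reported as mean ± standard deviation.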

In assay [2] the target is 72 kDa type IV collagenase (Homo sapiens, UniProt P08253). The assay can be described thus: Inhibition of human MMP-2 after 30 mins by spectrophotometry. In outline:
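MMP-2 was incubated with synthetic substrate and inhibitor in 50 mM sodium borate, pH 8.5, for 30 min at 37 °C. TNBS (0.03%, m/v) was then added for 20 min at room temperature. Absorbance was read at 450 nm. IC50 is the mean ± standard deviation of triplicate experiments.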

The nature of assay [3]: Selectivity ratio of IC50 for MMP-2 to IC50 for pig kidney microsomal APN.
The target in assay [4] is Aminopeptidase N (Homo sapiens, UniProt P15144). The assay can be described thus: Inhibition of APN in human HL60 cells assessed as hydrolysis of L-Leu-p-nitroanilide by spectrophotometry. It is filed as cell-based, HL-60. In outline:
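Intact HL-60 cells suspended in PBS (1×10^5/well) served as the enzyme source, with L-Leu-p-nitroanilide as substrate. Cells were incubated at 37 °C with a range of inhibitor concentrations. Values are means of three independent experiments.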

The test system of assay [5] is HL-60. In words: Antiproliferative activity against human HL60 cells expressing high levels of APN after 48 hrs by MTT assay. In kind it is functional, cell-based. As to conditions: HL-60, 48 h. In outline:
(§1)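 Cells kept in RPMI1640 plus 10% FBS at 37 °C, 5% CO2. Seeded 1×10^4/well and grown 4 h before inhibitors were added over a range of concentrations. After 48 h exposure, MTT (0.5 mg/mL) was added and the formazan dissolved in DMSO. Read-out was OD at 570 nm.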
(In general: Tetrazolium assays rely on reduction of a dye to a coloured formazan, in cell work by metabolically active cells.)

The subject of assay [6] is MDA-MB-231. In words: Antiproliferative activity against human MDA-MB-231 cells expressing low levels of APN after 48 hrs by MTT assay. It is filed as functional, cell-based. As to conditions: MDA-MB-231, 48 h. The gist of the method:
as §1

72 kDa type IV collagenase, sequence (P08253 whole entry): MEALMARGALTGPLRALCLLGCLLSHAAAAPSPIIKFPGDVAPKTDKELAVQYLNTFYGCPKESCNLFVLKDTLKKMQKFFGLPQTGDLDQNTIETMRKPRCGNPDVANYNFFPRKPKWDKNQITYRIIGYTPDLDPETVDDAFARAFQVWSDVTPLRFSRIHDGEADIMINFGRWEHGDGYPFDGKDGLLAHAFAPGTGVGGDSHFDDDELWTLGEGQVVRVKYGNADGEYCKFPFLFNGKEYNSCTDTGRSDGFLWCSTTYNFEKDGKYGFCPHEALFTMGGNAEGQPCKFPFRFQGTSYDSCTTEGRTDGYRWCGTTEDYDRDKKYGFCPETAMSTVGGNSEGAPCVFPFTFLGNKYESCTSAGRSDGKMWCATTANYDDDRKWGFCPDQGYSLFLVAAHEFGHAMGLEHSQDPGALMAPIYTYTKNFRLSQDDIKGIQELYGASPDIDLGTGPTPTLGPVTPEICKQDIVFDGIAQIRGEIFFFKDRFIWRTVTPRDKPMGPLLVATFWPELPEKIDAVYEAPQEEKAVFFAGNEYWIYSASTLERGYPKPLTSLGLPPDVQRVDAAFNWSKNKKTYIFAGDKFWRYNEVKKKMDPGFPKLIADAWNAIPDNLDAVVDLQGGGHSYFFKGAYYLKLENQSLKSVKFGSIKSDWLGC
Aminopeptidase N (Homo sapiens, UniProt P15144), sequence (P15144 whole entry): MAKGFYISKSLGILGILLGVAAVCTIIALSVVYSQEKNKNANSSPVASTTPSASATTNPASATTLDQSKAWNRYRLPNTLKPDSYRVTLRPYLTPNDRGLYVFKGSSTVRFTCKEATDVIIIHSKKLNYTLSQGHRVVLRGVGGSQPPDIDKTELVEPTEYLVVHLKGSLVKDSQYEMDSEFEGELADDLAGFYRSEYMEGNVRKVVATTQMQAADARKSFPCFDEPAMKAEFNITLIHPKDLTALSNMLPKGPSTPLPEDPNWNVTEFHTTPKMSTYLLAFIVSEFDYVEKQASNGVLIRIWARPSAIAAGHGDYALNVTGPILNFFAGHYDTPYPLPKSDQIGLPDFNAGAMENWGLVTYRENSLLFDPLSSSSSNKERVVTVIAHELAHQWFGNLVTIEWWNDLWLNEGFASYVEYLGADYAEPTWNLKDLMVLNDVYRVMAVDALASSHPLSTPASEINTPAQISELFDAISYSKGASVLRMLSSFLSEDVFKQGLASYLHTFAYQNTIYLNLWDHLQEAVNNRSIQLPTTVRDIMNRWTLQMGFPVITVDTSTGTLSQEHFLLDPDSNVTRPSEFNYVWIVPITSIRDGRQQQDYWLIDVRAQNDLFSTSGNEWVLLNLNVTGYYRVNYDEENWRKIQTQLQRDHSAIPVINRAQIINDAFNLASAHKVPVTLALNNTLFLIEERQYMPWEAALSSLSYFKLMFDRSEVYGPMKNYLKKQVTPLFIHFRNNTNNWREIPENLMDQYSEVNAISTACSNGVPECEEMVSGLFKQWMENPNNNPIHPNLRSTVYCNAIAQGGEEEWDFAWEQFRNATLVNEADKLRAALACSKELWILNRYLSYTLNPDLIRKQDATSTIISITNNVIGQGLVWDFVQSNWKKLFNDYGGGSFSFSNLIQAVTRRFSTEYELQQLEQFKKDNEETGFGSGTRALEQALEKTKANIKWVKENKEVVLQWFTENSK

In the case of `CC(C)C[C@H](N)C(=O)N[C@H](Cc1ccccc1)C(=O)NC[C@H](N)[C@@H](O)c1ccc(I)cc1`, the IC50 in assay [1] is 11.3 µM; in assay [2], 86.6 µM. Also, the Ratio IC50 in assay [3] was 7.7.

As to `NC[C@H](O)C(=O)N[C@H](Cc1ccccc1)C(=O)NC[C@H](N)[C@@H](O)c1ccc([N+](=O)[O-])cc1`, the IC50 in assay [1] was 6.5 µM; in assay [2], 40.6 µM; in assay [4], 66.3 µM; in assay [5], 2040 µM; in assay [6] it was 4130 µM. Besides, the Ratio IC50 in assay [3] was 6.3.

Turning to `CC(C)C[C@H](N)C(=O)NC[C@H](N)[C@@H](O)c1ccc(N)cc1`, the IC50 was 63.2 µM in assay [1] and 119 µM in assay [2]. For the same compound, in assay [3], the Ratio IC50 came out at 1.9.

In the case of `N[C@H](Cc1ccccc1)C(=O)N[C@H](Cc1ccccc1)C(=O)NC[C@H](N)[C@@H](O)c1ccc([N+](=O)[O-])cc1`, the IC50 in assay [1] amounted to 134 µM; in assay [2], 44.1 µM. Further, the Ratio IC50 in assay [3] is 0.3.

As to `N[C@@H](CNC(=O)[C@@H]1Cc2ccc(O)cc2CN1)[C@@H](O)c1ccc([N+](=O)[O-])cc1`, the IC50 was 441 µM in assay [1] and over 1000 µM in assay [2]. The Ratio IC50 in assay [3] is over 2.3.

On to `N[C@@H](CO)C(=O)NC[C@H](N)[C@@H](O)c1ccc([N+](=O)[O-])cc1`, for which the IC50 in assay [1] amounted to 423 µM; in assay [2], 331 µM. For the same compound, the Ratio IC50 in assay [3] came out at 0.8.

Take `Nc1ccc([C@H](O)[C@@H](N)CNC(=O)[C@H](N)Cc2ccccc2)cc1`: the IC50 in assay [1] was determined as 141 µM; in assay [2], 149 µM. Also, in assay [3], the Ratio IC50 turned out to be 1.1.

Consider `NCCCC[C@H](N)C(=O)NC[C@H](N)[C@@H](O)c1ccc([N+](=O)[O-])cc1`, for which the IC50 in assay [1] stood at 50.1 µM; in assay [2], 84.3 µM. The Ratio IC50 in assay [3] was found to be 1.7.

In the case of `NC[C@H](O)C(=O)NC[C@H](N)[C@@H](O)c1ccc([N+](=O)[O-])cc1`, the IC50 in assay [1] was found to be 164 µM; in assay [2], 100 µM.

On to `CC(C)C[C@H](N)C(=O)N[C@H](Cc1ccccc1)C(=O)NC[C@H](N)[C@@H](O)c1ccc(N)cc1`, for which the IC50 turned out to be 6.1 µM in assay [1]; 134 µM in assay [2]; 39.4 µM in assay [4]; 1340 µM in assay [5]; 3650 µM in assay [6]. Also, in assay [3], the Ratio IC50 came out at 22.3.

`CC(C)C[C@H](NC(=O)[C@@H](O)[C@H](N)Cc1ccccc1)C(=O)O` [UBENIMEX]: the IC50 in assay [2] stood at 120 µM; in assay [6], 5080 µM.

As to `Nc1ccc([C@H](O)[C@@H](N)CNC(=O)[C@@H](Cc2ccccc2)NC(=O)[C@H](N)Cc2ccccc2)cc1`, the IC50 in assay [1] worked out at 30.6 µM; in assay [2], 40.4 µM. The Ratio IC50 in assay [3] is 1.3.

On to `CC(C)C[C@H](NC(=O)[C@H](N)Cc1ccccc1)C(=O)NC[C@H](N)[C@@H](O)c1ccc(N)cc1`, for which the IC50 in assay [1] is 31.6 µM; in assay [2] it was 94 µM. In addition, the Ratio IC50 in assay [3] was 3.

`N[C@H](Cc1ccccc1)C(=O)N[C@@H](CO)C(=O)NC[C@H](N)[C@@H](O)c1ccc([N+](=O)[O-])cc1`: the IC50 in assay [1] was 21.6 µM; in assay [2], 110 µM. For the same compound, in assay [3], the Ratio IC50 came to 5.

For the compound `N[C@@H](Cc1ccc(O)cc1)C(=O)NC[C@H](N)[C@@H](O)c1ccc([N+](=O)[O-])cc1`, the IC50 in assay [1] came out at 39.2 µM; in assay [2] it was 61.3 µM. Moreover, the Ratio IC50 in assay [3] was 1.6.

Regarding `CC(C)C[C@H](N)C(=O)NC[C@H](N)[C@@H](O)c1ccc([N+](=O)[O-])cc1`, the IC50 in assay [1] was determined as 80.6 µM; in assay [2], 143 µM. Besides, in assay [3], the Ratio IC50 was determined as 1.8.

Turning to `NC[C@H](N)[C@@H](O)c1ccc([N+](=O)[O-])cc1`, the 50% inhibitory concentration (IC50) in assay [1] was 894 µM; in assay [2] it was over 1000 µM. The Ratio IC50 in assay [3] was over 1.1.

Consider `N[C@H](Cc1ccccc1)C(=O)N[C@H](Cc1ccccc1)C(=O)NC[C@H](N)[C@@H](O)c1ccc(I)cc1`, for which the 50% inhibitory concentration (IC50) in assay [1] is over 1000 µM; in assay [2], 107 µM. In addition, the Ratio IC50 in assay [3] is under 0.1.

Consider `CC(C)C[C@H](N)C(=O)NC[C@H](N)[C@@H](O)c1ccc(I)cc1`, for which the figures for the IC50 in assay [1] and in assay [2] were 30.6 µM and 120 µM, respectively. For the same compound, the Ratio IC50 in assay [3] stood at 3.9.

As for `N[C@@H](CS)C(=O)NC[C@H](N)[C@@H](O)c1ccc([N+](=O)[O-])cc1`, the IC50 in assay [1] turned out to be 12.4 µM; in assay [2], 152 µM; in assay [4], 248 µM; in assay [5], 2320 µM; in assay [6], 4220 µM. Further, in assay [3], the Ratio IC50 came to 12.7.

Regarding `Nc1ccc([C@H](O)[C@@H](N)CNC(=O)[C@@H](N)Cc2ccc(O)cc2)cc1`, the IC50 turned out to be 114 µM in assay [1] and 111 µM in assay [2]. Further, the Ratio IC50 in assay [3] stood at 1.

For the compound `CC(C)C[C@H](N)C(=O)N[C@H](Cc1ccccc1)C(=O)NC[C@H](N)[C@@H](O)c1ccc([N+](=O)[O-])cc1`, the IC50 was 9.4 µM in assay [1]; 173 µM in assay [2]; 290 µM in assay [4]; 2150 µM in assay [5]; 1320 µM in assay [6]. In addition, the Ratio IC50 in assay [3] was 19.2.

With `N[C@@H](Cc1ccc(O)cc1)C(=O)NC[C@H](N)[C@@H](O)c1ccc(I)cc1`, the IC50 in assay [1] was 21.6 µM; in assay [2], 42.2 µM. Also, the Ratio IC50 in assay [3] stood at 2.

Turning to `NCCCC[C@H](N)C(=O)NC[C@H](N)[C@@H](O)c1ccc(N)cc1`, the IC50 in assay [1] is 136 µM; in assay [2], 157 µM. Also, in assay [3], the Ratio IC50 is 1.2.

Take `CC(C)C[C@H](NC(=O)[C@H](N)Cc1ccccc1)C(=O)NC[C@H](N)[C@@H](O)c1ccc([N+](=O)[O-])cc1`: the IC50 came out at 74.7 µM in assay [1] and 106 µM in assay [2]. The Ratio IC50 in assay [3] was determined as 1.4.

Regarding `N[C@H](Cc1ccccc1)C(=O)NC[C@H](N)[C@@H](O)c1ccc([N+](=O)[O-])cc1`, the results for the IC50 in assay [1] and in assay [2] were 42.2 µM and 67.4 µM, respectively. For the same compound, the Ratio IC50 in assay [3] came to 1.6.

With `CC(C)C[C@H](NC(=O)[C@@H](O)CN)C(=O)NC[C@H](N)[C@@H](O)c1ccc([N+](=O)[O-])cc1`, the IC50 in assay [1] was 19.6 µM; in assay [2], 83.9 µM. Besides, the Ratio IC50 in assay [3] came out at 4.2.

In the case of `CC(C)C[C@H](NC(=O)[C@H](N)Cc1ccccc1)C(=O)NC[C@H](N)[C@@H](O)c1ccc(I)cc1`, the values for the IC50 in assay [1] and in assay [2] were 105 µM and 52.7 µM, respectively. Also, in assay [3], the Ratio IC50 stood at 0.5.

`N[C@H](Cc1ccccc1)C(=O)NC[C@H](O)C(=O)NC[C@H](N)[C@@H](O)c1ccc([N+](=O)[O-])cc1`: the IC50 in assay [1] stood at 17.6 µM; in assay [2], 109 µM; in assay [4] it was 616 µM; in assay [5], 3150 µM; in assay [6] it was 7320 µM. Moreover, the Ratio IC50 in assay [3] was 6.1.
